A short description of the data set: Toxicity liver stage against HepG2, at 10uM. Type of data set: cell-based. More on the design: test concentration 10 uM, cell line HepG2-A16-CD81EGFP. Particulars: human, HepG2-A16-CD81EGFP cells; read-out: INHIBITION
An outline of the steps:
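Uninfected HepG2-A16-CD81EGFP cells, 3 × 10^3 per well, 1536-well, plated on prespotted compound at 10 μM final, parasite-free screening media added to match infected plates; puromycin 10 μM positive, DMSO 0.5% negative; run in parallel with 48 h PbLuc assay at 37 °C, 5% CO2; viability by CellTiter-Glo luminescence, normalized to controls.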
As for `CC[C@H](C)[C@H](NC(=O)Cn1ccc2ccc(F)cc21)C(=O)OC`, the cytotoxicity at 10 µM came to 4.12%.
In the case of `Cc1cccc2c1N(C)C(=O)C21CC(=O)Nc2c1cnn2C(C)(C)C` (stereo unspecified) it was -1.65%; in that of `CCCc1cc(=O)[nH]c2nnc(SCC(=O)NC(C)(C)C)n12`, 9.57%.
`CC(C)C(=O)N1CCC2(CC1)NC(=O)[C@H]1CN(Cc3cccnc3)C[C@H]12`: the cytotoxicity at 10 µM was -0.331%.
In the case of `CC(=O)N1CCc2[nH]nc(C(=O)N3CCOCC3)c2C1` it was -7.37%; in that of `CC(=O)N1[C@H](CN(C)C)C[C@@H]2CN(C(=O)c3ccsc3)CC[C@@H]21`, -0.744%; in that of `CC(C)NC(=O)c1ccc2c(c1)C(c1nc[nH]n1)CN2S(C)(=O)=O` (stereo unspecified), -132%.
In the case of `c1cc(CN2CCO[C@@H]3CNC[C@@H]32)co1` it was 6.71%; in that of `CS(=O)(=O)N1CCCC12CCCN(C(=O)c1ccc[nH]1)C2` (stereo unspecified), -145%; in that of `CNC(=O)c1cc2c(nc1NC(C)C)CCNCC2`, 0.102%.
Regarding `Cc1noc(C)c1CN1C[C@@H]2COC[C@]2(COc2ccc(C#N)cn2)C1`, the cytotoxicity at 10 µM is 9.49%.
As for `Cc1ccoc1C(=O)N1C[C@@H]2COC[C@]2(CNS(C)(=O)=O)C1`, the figure is -1.14%; as for `Cc1noc(C)c1CN1CC2(CCN(C(=O)c3c[nH]cn3)C2)CC1=O` (stereo unspecified), -5.23%; as for `O=C(c1ccn(COc2ccc(F)cc2)n1)N1CCCCCC1`, 9.84%.
In the case of `CCCn1nnc(NCc2cc(Br)cc(Br)c2OC)n1` it was 12.6%; in that of `CCC(=O)Nc1nnc(CCOc2ccccc2OC)s1`, 2.38%; in that of `CC(C)N1CCOC(c2ccnc(N(C)C)n2)C1` (stereo unspecified), -0.104%.
On to `COc1ccccc1C1(O)CCCN(C(=O)c2ccnn2C(C)C)C1` (stereo unspecified), for which the cytotoxicity at 10 µM was determined as 2.59%.
In the case of `CC(=O)NCC(=O)N1CCOC(c2cccc(N)n2)C1` (stereo unspecified) it was -4.68%.
As for `Cc1cccc(C(=O)N2CC(Cc3nccc4ccn(C)c34)C2)n1`, the figure is -40.5%.
In the case of `CC(C)CC(=O)N1CCN(Cc2cc(-c3ccncc3)nn2C)CC1` it was -23.2%.
Regarding `CCc1ncnc(N2CCCC(c3cc(C(N)=O)[nH]n3)C2)c1F` (stereo unspecified), the cytotoxicity at 10 µM is -4.68%.
As for `CC(NCc1ccccn1)c1ccc(N2CCN(C)CC2)c(F)c1` (stereo unspecified), the figure is -7.85%; as for `CC(C)c1nc(CC(=O)N2CCN(C)CC2c2ccccc2)cs1` (stereo unspecified), -12.6%; as for `CCOc1cccc(NC(=O)c2cnc(C)cn2)n1`, 4.14%.
For `Cc1cc(C(=O)NCCSC2CCCC2)no1`, the cytotoxicity at 10 µM is -2.21%.
With `NC(=O)COc1cccc(Cn2cccn2)c1`, the cytotoxicity at 10 µM was -1.13%.
On to `COCCOCC1CCN(C(=O)c2ccc3[nH]cnc3c2)C1` (stereo unspecified), for which the cytotoxicity at 10 µM is -5.73%.
For the compound `CN(Cc1cnn(C)c1)C(=O)Nc1cccnc1-n1cccn1`, the cytotoxicity at 10 µM was -1.32%.
For `CC(c1ccccc1)N(C)CC(=O)NCCC#N` (stereo unspecified), the cytotoxicity at 10 µM was determined as 3.52%.
As for `O=C(OCCNc1ncccn1)c1ccc(Cl)s1`, the figure is -2.43%; as for `CN(CCOc1ccc(C#N)cc1)CC1CC1`, 1.47%.
In the case of `COc1c(C2CCCN2CC(=O)Nc2nccs2)c(C)nn1C` (stereo unspecified) it was -2.38%; in that of `NS(=O)(=O)CCN1CCN(c2ccccc2O)CC1`, 9.1%.
As for `O=C(Cc1cccs1)NCC1(O)CCSCC1`, the figure is -10.5%.
As for `Cc1cccc(CNC(=O)Nc2ccn(CCN(C)C)n2)c1`, the cytotoxicity at 10 µM is -4.47%.
In the case of `Cc1ccc(Br)c(S(=O)(=O)NCc2ccnn2C)c1` it was 0.67%; in that of `CN(CCc1ccncc1)C(=O)C1CSCN1C(=O)CC(C)(C)C` (stereo unspecified), 10.2%.
As for `N#Cc1ccc(N2CCC(c3nc(C(F)(F)F)c[nH]3)CC2)nc1`, the figure is -7.09%.
In the case of `Cc1nsc(NC2CC(=O)N(C(C)(C)C)C2)n1` (stereo unspecified) it was -8.52%; in that of `COc1ncnc(N(C)C)c1NC(=O)Cc1c[nH]c2ccc(F)cc12`, -4.2%.
As to `CCCn1nc(C(=O)N2CCCC2c2noc(C)n2)ccc1=O` (stereo unspecified), the cytotoxicity at 10 µM was 3.57%.
For `CN(C(=O)CN1CCC(c2cc3ccccc3[nH]2)CC1)C(C)(C)C#N`, the cytotoxicity at 10 µM was 6.24%.
Turning to `O=C(Nc1ccc2c(c1)OC1(CCCCC1)O2)c1ccc(=O)[nH]n1`, the cytotoxicity at 10 µM is 14.1%.
As for `CCCN(Cc1cnn(C)c1)CC1CCCN(S(C)(=O)=O)C1` (stereo unspecified), the figure is 15.1%.
In the case of `Cc1cccc(N2CCN(C(=O)CC3(O)CCCC3)C(C)C2)n1` (stereo unspecified) it was 15.9%; in that of `CC(C)(C)CC(=O)N1CSCC1C(=O)NCc1cccc(C#N)c1` (stereo unspecified), -9.78%; in that of `Cc1cc(N(C)C)nc(NCCn2cccn2)n1`, 5.65%.
For the compound `CCOc1ccc(CCCC(=O)N2CCC(C(=O)NC)C2)cc1C` (stereo unspecified), the cytotoxicity at 10 µM worked out at 1.85%.
In the case of `COc1ccc(OC)c(C2CCN(C(=O)CCc3n[nH]c(N)n3)C2)c1` (stereo unspecified) it was 5.27%; in that of `O=C(CCc1cc2n(n1)CCCNC2)N1CCSCC1`, 8.55%.
With `CC/C=C(\C)CN1CCC(CNC(=O)c2ccc(=O)[nH]c2)CC1`, the cytotoxicity at 10 µM stood at 8.06%.
In the case of `CCC(Nc1nccc(C2CCCC2)n1)c1ncccc1C` (stereo unspecified) it was -130%.
Turning to `Cc1ccnc(NCC2(N(C)C)CCOCC2)n1`, the cytotoxicity at 10 µM worked out at 3.81%.
As to `Cc1nn(C)c2nc(N(Cc3ccncc3)CC3CCCO3)sc12` (stereo unspecified), the cytotoxicity at 10 µM stood at 9.42%.
In the case of `CC(C)Cc1cc(C(=O)NCCc2nnc(N)s2)n(C)n1` it was 0.649%; in that of `CC(C)(C)c1ncc2c(n1)CN(C(=O)C(C)(C)n1cccc1)C2`, -120%.
Consider `CCc1nccc(CN2CCC(CNC(=O)c3occc3C)C2)n1` (stereo unspecified), for which the cytotoxicity at 10 µM is 6.95%.
In the case of `O=C(Cc1ccc(O)c(F)c1)N1CCN(CC2CC2)[C@@H]2CS(=O)(=O)C[C@@H]21` it was -2.06%.
As for `COC(=O)C1CCN(C(=O)c2cccc(NS(C)(=O)=O)c2C)CC1`, the figure is -6.71%; as for `COCC(=O)N1Cc2c(-c3cccc(C)c3)nc(N)nc2C1C` (stereo unspecified), -0.607%.
On to `CCCC(=O)N1CCN(c2cc(-n3cnc(C)c3C)nc(C)n2)CC1`, for which the cytotoxicity at 10 µM is -1.89%.
Regarding `CCC(NC(=O)c1nn(C)cc1C(=O)O)c1ccc(C)cc1` (stereo unspecified), the cytotoxicity at 10 µM is -3.42%.
In the case of `O=C(CNC(=O)c1ccc2c(c1)CCC2)NCCNc1ncccn1` it was -6.5%; in that of `CN(C)c1ccc(CNC(=O)Nc2ccc(S(C)(=O)=O)nc2)cc1`, -2.48%; in that of `Cc1nc(-c2ccsc2)ccc1C(=O)NCC(C)N1CCOCC1` (stereo unspecified), -3.92%.
As for `Cc1nc(C)n(CC2CCCCN2CC(=O)NC(C2CC2)C2CC2)n1` (stereo unspecified), the figure is -8.61%.
`O=C(c1cccc2ncccc12)N1CCC(Nc2cccnn2)CC1`: the cytotoxicity at 10 µM was -14.7%.
As for `O=C(NCCNC(=O)c1scnc1Cl)c1ccoc1`, the figure is -7.91%.
As for `O=C(NCCNc1ncccn1)C1CC(=O)N(Cc2ccccc2)C1` (stereo unspecified), the figure is -16.2%.
As for `COc1cccc(COCC(=O)N2CCCC(n3cncn3)C2)c1` (stereo unspecified), the figure is -21.1%; as for `COCc1nc(C(=O)N2CCCC(n3ccnc3C)C2)cs1` (stereo unspecified), -33.6%.
`Cc1cnn(CC2CCCN2CC(=O)Nc2cc(C)on2)c1` (stereo unspecified): the cytotoxicity at 10 µM is -26.7%.
Take `CCc1nc(CN2CCN(C(C)c3nc(C4CC4)no3)CC2)no1` (stereo unspecified): the cytotoxicity at 10 µM was -9.45%.
Consider `CCc1n[nH]c(C2CN(C(=O)c3cscn3)CCO2)n1` (stereo unspecified), for which the cytotoxicity at 10 µM was determined as 5.08%.
As for `O=C(NCCc1ccn(-c2ccccc2)n1)N1CCCC(CO)C1` (stereo unspecified), the figure is -23.1%; as for `COc1ccnc(N2CCCN(C(=O)Cc3ccc(C)s3)CC2)n1`, -2.12%; as for `c1cnnc(N2CCCC2CNc2ncnc3c2CCC3)c1` (stereo unspecified), -0.626%.
In the case of `CN(C)CCN1C(=O)CCC12CCCN(C(=O)c1ccncc1F)C2` (stereo unspecified) it was 3.06%.
With `Cc1ccc(CN2CCC3(CCCC(=O)N3)CC2)s1`, the cytotoxicity at 10 µM was -3.45%.
On to `Cn1cc(N2C(=O)CC[C@@H]3[C@H]2CCN3Cc2cccc(C#N)c2)cn1`, for which the cytotoxicity at 10 µM was determined as 8.51%.
Take `Cc1cccc(CN2C(=O)CCC23CCN(C(=O)c2ccco2)CC3)n1`: the cytotoxicity at 10 µM was determined as 4.17%.
In the case of `CN1CCO[C@H]2CN(C(=O)c3ccncc3F)C[C@H]21` it was -141%.
As for `CCCS(=O)(=O)N1CCC2(CN(c3ccsc3)C(=O)CN2C)C1` (stereo unspecified), the figure is -21.1%.
Take `Cc1ccc(CN2CCC3(CC2)CC3CN(C)Cc2cccnc2)o1` (stereo unspecified): the cytotoxicity at 10 µM was -3.76%.
Consider `Cc1nnc(N2C[C@@H](Oc3ccccn3)[C@H]3OCCC[C@H]32)s1`, for which the cytotoxicity at 10 µM is -5%.
In the case of `Cn1ccnc1C(=O)NCc1cnc2n1CCN(CC1CC1)CC2` it was 5.93%; in that of `COCCN1CCC2(COCc3c(C)nc(N4CCOCC4)nc32)C1` (stereo unspecified), -130%; in that of `O=C(CC1CCCC1)N1C[C@H](Oc2cccnc2)[C@H]2OCCC[C@H]21`, 3.82%.
As to `Cc1ccc(CN2CCc3[nH]nc(C(=O)N4CCN(C)CC4)c3C2)o1`, the cytotoxicity at 10 µM was -8.19%.
Consider `CCN1C(=O)CCC12CCCN(Cc1ccc(F)cc1)CC2` (stereo unspecified), for which the cytotoxicity at 10 µM is -0.861%.
As for `CN1CCN(Cc2cccnc2)C2(CCN(Cc3ccoc3)C2)C1=O` (stereo unspecified), the figure is -2.4%; as for `CCN1CCCn2c(nc(CNC(=O)c3cnoc3C)cc2=O)C1`, 6.13%; as for `O=C(NCC1CCC(c2ccnc3ncnn23)CC1)c1ccccn1` (stereo unspecified), 3.64%.
As for `COCCN1C(=O)[C@@H]2CC[C@H]1CN(Cc1nnc(-c3ccccc3)o1)C2`, the figure is -4.94%; as for `O[C@@H]1CC(CNCC2CCCC2)(COc2cccnc2)C[C@@H]1O` (stereo partly specified), -6.53%.
